# ChEMBL document CHEMBL2311421, “Synthesis, crystal structure and antidiabetic activity of substituted (E)-3-(Benzo [d]thiazol-2-ylamino) phenylprop-2-en-1-one” (Eur J Med Chem, 2013)
# What was measured:
# Pancreatic alpha-amylase = biological target: T1, Pancreatic alpha-amylase (Sus scrofa, UniProt P00690); test: Inhibition of pig pancreatic alpha-amylase by Bernfeld method
# T1 sequence (P00690 whole entry): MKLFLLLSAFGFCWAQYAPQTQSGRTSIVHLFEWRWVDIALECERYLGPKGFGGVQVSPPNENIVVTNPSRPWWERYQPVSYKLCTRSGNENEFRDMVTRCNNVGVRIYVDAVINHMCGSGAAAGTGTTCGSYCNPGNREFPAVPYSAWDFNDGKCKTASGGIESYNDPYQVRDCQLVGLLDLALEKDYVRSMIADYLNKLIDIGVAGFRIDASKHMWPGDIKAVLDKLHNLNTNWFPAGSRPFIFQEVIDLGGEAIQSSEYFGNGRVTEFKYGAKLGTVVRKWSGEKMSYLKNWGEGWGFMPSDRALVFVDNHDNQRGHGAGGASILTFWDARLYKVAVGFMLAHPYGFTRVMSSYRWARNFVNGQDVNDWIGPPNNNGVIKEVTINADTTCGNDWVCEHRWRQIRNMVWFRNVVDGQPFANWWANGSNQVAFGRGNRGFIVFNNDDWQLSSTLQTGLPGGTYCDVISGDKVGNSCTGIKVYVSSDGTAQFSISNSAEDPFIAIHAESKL
# [1] = Inhibition of Swiss mouse intestinal glucosidase
# Method in brief: (§1)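 Enzyme source: tissue homogenates of pancreas, liver or small intestine from 12 h-starved 10-week-old male Swiss mice (20 g), made 1:10 w/v in ice-cold 10 mM phosphate buffer with 6 mM NaCl plus protease inhibitors. Spun at 10,000 rpm for 10 min; supernatant diluted to A280 0.4. Assayed as for amylase. IC50 from mean of n = 3.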
# [2] = Inhibition of Swiss mouse pancreatic glucosidase; method in brief: as §1
# [3] = Inhibition of Swiss mouse liver glucosidase; method in brief: as §1
SMILES,IC50 (Pancreatic alpha-amylase) [µM],IC50 ([1]; read-out: IC50) [µM],IC50 [2] [µM],IC50 ([3]; read-out: IC50) [µM],IC50 [1],IC50 [3]
CCOc1ccc2nc(N/C(=C\C(=O)c3ccc(F)cc3)SC)sc2c1,18.4,49.4,23.5,24.2,–,–
CS/C(=C/C(=O)c1ccc(Cl)cc1)Nc1nc2ccccc2s1,20.3,44.5,32.4,15,–,–
CCOc1ccc2nc(N/C(=C\C(=O)c3ccc(Cl)cc3)SC)sc2c1,17.9,14.7,26.5,17.4,–,–
CCOc1ccc2nc(N/C(=C\C(=O)c3ccc(OC)cc3)SC)sc2c1,18.6,29.3,23.2,21.4,–,–
CCOc1ccc2nc(N/C(=C\C(=O)c3ccc(Br)cc3)SC)sc2c1,15.9,31.9,20.9,15.7,–,–
CS/C(=C/C(=O)c1ccc(C)cc1)Nc1nc2ccccc2s1,20.6,30,26.9,22.5,–,–
CS/C(=C/C(=O)c1ccc(Br)cc1)Nc1nc2cc(C)c(C)cc2s1,16.9,25.9,24.7,16.7,–,–
CCOc1ccc2nc(N/C(=C\C(=O)c3ccccc3)SC)sc2c1,16.3,–,18,–,Not Active,Not Active
CS/C(=C/C(=O)c1ccc(Br)cc1)Nc1nc2ccccc2s1,17.8,45.3,21.7,15.4,–,–
CS/C(=C/C(=O)c1ccc(F)cc1)Nc1nc2ccccc2s1,19.9,32.1,33.6,21.7,–,–
CCOc1ccc2nc(N/C(=C\C(=O)c3ccc(C)cc3)SC)sc2c1,18.9,23.5,19.9,24.2,–,–
C[C@H]1O[C@H](O[C@H]2[C@H](O)[C@@H](O)[C@@H](O[C@H]3[C@H](O)[C@@H](O)C(O)O[C@@H]3CO)O[C@@H]2CO)[C@H](O)[C@@H](O)[C@@H]1N[C@H]1C=C(CO)[C@@H](O)[C@H](O)[C@H]1O (some centres not stated) [ACARBOSE],–,–,> 100,> 100,Not Active,–
